According to ChEMBL document CHEMBL1158483, “N-O-isopropyl sulfonamido-based hydroxamates: design, synthesis and biological evaluation of selective matrix metalloproteinase-13 inhibitors as potential therapeutic agents for osteoarthritis” (J Med Chem, 2009):
Active and inactive are the calls of the source. No cut-off for these calls is given here.

Key:
Stromelysin-1 = Stromelysin-1 (Homo sapiens, UniProt P08254); assay: Inhibition of MMP3
How it was run: (§1)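 Human recombinant enzymes in Tris 50 mM pH 7.5, NaCl 150 mM, CaCl2 10 mM, Brij 35 0.05%, DMSO 1%. Final enzyme: MMP-1 2.0 nM, MMP-2 2.9, MMP-3 5, MMP-8 1.5, MMP-9 2.7, MMP-14 cd 1, MMP-16 cd 15, TACE 7.5 nM. Pro-MMP-1/-2/-8 activated with APMA 2 mM, pro-MMP-9 with APMA 1 mM, each 1 h at 37 °C. Pro-MMP-3 activated with trypsin 5 µg/mL for 30 min at 37 °C, then soybean trypsin inhibitor.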

Neutrophil collagenase = Neutrophil collagenase (Homo sapiens, UniProt P22894); assay: Inhibition of MMP8; how it was run: as §1
[1] = target: Matrix metalloproteinase-9 (Homo sapiens, UniProt P14780); assay: Inhibition of MMP9; how it was run: as §1
Interstitial collagenase [2] = target: T1, Interstitial collagenase (Homo sapiens, UniProt P03956); assay: Inhibition of MMP1; how it was run: as §1
T1 sequence (P03956 whole entry): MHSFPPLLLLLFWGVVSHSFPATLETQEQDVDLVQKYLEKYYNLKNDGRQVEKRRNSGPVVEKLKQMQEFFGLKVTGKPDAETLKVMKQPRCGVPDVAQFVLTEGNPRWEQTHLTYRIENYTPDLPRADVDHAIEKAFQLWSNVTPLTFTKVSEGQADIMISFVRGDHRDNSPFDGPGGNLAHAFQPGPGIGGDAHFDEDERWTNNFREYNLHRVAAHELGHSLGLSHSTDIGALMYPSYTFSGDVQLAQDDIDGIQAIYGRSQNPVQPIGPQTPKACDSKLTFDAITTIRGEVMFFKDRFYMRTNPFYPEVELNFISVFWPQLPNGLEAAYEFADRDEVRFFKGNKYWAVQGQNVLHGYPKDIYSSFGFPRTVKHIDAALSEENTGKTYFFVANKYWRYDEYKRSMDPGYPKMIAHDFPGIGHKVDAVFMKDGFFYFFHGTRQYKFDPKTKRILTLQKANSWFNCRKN

[3] = target: 72 kDa type IV collagenase (Homo sapiens, UniProt P08253); assay: Inhibition of MMP2; how it was run: as §1
Collagenase 3 [4] = target: T2, Collagenase 3 (Homo sapiens, UniProt P45452); assay: Inhibition of MMP13
[5] = target: Matrix metalloproteinase-14 (Homo sapiens, UniProt P50281); assay: Inhibition of human recombinant MMP14; how it was run: as §1
Interstitial collagenase [6] = target: T1, Interstitial collagenase; assay: Inhibition of MMP1-mediated collagen degradation by SDS-PAGE
How it was run: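 Full-length MMP-1 (0.5 nM) preincubated with inhibitor (0–10 µM) for 2 h at 25 °C in Tris-HCl 50 mM pH 7.5, NaCl 150 mM, CaCl2 5 mM, Brij-35 0.05%, NaN3 0.02%. Guinea-pig skin acid-soluble collagen (final 1.35 mg/mL) added, 16 h at 25 °C, stopped with EDTA. Full-length and 3/4-fragment α2 chains quantified by densitometry after 7.5% SDS-PAGE with Coomassie stain; IC50 derived.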

Collagenase 3 [7] = target: T2, Collagenase 3; assay: Inhibition of MMP13-mediated collagen degradation by SDS-PAGE
[8] = target: Matrix metalloproteinase-16 (Homo sapiens, UniProt P51512); assay: Inhibition of human recombinant MMP16; how it was run: as §1
[9] = target: Disintegrin and metalloproteinase domain-containing protein 17 (Homo sapiens, UniProt P78536); assay: Inhibition of TACE; how it was run: as §1
Sus scrofa [10] = organism: Sus scrofa; assay: Inhibition of MMP13-mediated collagen degradation in long term IL-1-alpha-stimulated pig articular cartilage explant culture assessed as hydroxyproline release
How it was run: (§2)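 Porcine metacarpophalangeal cartilage explants from 3–9-month pigs were rested 24 h with serum, then 3 days serum-free. They were stimulated with IL-1α 10 ng/mL plus inhibitor at 0.1, 1 or 10 µM in serum-free DMEM, with medium changed every 3–4 days. Hydroxyproline was measured in the medium after 6 N HCl hydrolysis, using chloramine T/DMBA and absorbance at 560 nm against a standard curve. Cumulative release was corrected for unstimulated background.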

Sus scrofa [11] = organism: Sus scrofa; assay: Inhibition of MMP13-mediated collagen degradation in long term IL-1-alpha-stimulated pig articular cartilage explant culture assessed as hydroxyproline release at 1 uM; how it was run: as §2
Sus scrofa [12] = organism: Sus scrofa; assay: Inhibition of MMP13-mediated collagen degradation in long term IL-1-alpha-stimulated pig articular cartilage explant culture assessed as hydroxyproline release at 10 uM; how it was run: as §2

72 kDa type IV collagenase, sequence (P08253 whole entry): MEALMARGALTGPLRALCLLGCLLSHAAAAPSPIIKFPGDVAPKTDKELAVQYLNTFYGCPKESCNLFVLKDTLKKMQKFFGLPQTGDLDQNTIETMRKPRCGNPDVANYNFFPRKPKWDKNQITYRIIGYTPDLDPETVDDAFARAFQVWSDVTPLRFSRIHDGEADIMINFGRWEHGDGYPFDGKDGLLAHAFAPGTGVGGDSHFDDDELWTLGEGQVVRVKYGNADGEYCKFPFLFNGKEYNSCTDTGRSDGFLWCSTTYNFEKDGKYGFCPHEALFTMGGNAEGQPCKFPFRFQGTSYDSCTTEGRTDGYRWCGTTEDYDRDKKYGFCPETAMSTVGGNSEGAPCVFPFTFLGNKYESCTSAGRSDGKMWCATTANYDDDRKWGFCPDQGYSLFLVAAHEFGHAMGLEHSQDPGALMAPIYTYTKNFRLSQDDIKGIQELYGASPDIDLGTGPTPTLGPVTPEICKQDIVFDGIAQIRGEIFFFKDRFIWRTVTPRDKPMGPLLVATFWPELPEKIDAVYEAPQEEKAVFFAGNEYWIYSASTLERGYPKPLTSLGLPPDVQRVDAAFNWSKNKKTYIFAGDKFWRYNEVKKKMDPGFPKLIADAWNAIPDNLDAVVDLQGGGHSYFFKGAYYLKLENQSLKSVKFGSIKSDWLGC
Matrix metalloproteinase-9, sequence (P14780 whole entry): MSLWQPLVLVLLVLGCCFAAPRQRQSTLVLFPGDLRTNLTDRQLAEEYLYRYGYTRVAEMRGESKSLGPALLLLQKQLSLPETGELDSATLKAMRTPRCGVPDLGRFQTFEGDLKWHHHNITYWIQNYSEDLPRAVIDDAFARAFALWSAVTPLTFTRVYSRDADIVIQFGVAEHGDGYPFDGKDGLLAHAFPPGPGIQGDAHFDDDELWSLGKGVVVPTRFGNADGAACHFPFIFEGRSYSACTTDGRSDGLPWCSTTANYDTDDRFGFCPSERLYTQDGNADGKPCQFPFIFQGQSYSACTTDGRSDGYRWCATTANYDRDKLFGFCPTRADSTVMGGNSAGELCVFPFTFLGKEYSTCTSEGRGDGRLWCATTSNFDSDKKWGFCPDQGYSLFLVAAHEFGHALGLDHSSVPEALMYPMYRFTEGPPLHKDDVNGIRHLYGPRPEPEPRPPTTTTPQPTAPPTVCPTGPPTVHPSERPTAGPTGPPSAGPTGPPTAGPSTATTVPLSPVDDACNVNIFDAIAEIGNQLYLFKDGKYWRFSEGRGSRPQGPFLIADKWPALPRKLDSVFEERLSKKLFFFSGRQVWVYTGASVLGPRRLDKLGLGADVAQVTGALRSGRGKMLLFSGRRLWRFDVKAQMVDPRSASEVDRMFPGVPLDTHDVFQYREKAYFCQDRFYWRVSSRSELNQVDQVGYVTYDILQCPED
Disintegrin and metalloproteinase domain-containing protein 17, sequence (P78536 whole entry, the tested form may be a part): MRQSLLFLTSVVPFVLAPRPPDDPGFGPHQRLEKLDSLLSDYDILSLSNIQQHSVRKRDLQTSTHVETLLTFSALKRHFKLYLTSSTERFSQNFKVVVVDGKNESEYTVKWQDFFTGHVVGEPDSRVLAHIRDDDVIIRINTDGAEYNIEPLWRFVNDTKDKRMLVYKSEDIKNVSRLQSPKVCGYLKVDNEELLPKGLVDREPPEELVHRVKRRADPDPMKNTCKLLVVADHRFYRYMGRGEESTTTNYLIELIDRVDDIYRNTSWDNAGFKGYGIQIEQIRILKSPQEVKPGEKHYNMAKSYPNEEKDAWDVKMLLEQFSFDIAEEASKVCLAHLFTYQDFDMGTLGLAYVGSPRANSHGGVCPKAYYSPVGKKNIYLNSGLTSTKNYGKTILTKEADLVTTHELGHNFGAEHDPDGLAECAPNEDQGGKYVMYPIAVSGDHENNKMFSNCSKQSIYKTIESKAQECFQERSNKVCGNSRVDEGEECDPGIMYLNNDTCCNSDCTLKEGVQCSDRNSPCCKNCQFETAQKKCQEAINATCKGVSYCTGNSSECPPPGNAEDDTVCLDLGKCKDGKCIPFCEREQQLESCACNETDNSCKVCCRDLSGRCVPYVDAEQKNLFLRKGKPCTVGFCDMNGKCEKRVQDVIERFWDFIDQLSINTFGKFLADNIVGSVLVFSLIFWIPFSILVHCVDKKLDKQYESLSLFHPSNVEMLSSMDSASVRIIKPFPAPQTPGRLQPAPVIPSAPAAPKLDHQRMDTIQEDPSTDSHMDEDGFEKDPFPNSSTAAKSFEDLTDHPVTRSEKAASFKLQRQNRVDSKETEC
Neutrophil collagenase, sequence (P22894 whole entry): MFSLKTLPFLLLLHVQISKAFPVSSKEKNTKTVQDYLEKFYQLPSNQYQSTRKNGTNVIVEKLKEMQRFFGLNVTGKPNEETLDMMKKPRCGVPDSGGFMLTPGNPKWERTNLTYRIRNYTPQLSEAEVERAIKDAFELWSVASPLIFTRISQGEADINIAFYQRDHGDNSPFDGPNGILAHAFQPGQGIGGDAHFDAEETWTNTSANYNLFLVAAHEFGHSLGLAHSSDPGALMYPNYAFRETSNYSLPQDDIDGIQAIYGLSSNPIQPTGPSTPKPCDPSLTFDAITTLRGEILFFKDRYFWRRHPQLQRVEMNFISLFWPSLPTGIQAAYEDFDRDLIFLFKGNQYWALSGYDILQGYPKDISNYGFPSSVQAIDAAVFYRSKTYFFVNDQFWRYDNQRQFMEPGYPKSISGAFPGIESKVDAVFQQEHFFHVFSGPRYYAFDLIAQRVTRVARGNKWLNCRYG
Stromelysin-1, sequence (P08254 whole entry): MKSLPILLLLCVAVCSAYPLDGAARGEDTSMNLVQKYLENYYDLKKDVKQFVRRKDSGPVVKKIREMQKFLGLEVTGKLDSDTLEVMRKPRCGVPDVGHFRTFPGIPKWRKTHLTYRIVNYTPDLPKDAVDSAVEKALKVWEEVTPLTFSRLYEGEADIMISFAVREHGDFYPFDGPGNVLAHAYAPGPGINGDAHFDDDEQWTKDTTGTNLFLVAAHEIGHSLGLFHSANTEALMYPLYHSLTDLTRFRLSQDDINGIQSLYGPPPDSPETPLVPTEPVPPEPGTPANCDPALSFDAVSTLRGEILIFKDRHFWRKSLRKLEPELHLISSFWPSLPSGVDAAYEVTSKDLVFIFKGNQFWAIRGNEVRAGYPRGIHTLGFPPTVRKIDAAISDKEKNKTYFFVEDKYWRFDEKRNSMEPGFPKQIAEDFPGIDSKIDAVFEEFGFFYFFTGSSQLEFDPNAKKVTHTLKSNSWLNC
Matrix metalloproteinase-16, sequence (P51512 whole entry, the tested form may be a part): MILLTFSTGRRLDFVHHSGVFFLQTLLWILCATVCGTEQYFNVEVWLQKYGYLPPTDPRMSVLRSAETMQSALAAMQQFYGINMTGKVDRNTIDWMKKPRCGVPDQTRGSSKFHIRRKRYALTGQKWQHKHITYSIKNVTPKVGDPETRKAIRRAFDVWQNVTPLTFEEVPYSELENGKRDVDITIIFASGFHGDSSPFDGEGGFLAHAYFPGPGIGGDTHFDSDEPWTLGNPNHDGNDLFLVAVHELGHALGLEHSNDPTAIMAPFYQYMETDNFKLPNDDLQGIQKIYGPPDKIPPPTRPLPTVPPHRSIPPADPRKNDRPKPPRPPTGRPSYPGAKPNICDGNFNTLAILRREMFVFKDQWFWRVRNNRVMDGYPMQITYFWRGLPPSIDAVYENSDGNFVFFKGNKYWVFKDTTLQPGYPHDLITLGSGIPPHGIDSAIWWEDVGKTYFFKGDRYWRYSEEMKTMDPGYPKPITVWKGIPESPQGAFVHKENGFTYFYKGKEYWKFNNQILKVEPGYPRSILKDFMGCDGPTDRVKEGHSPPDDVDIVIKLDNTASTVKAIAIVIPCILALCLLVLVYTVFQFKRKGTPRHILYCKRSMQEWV

Row | Compound | IC50 (Stromelysin-1) | IC50 (Neutrophil collagenase) | IC50 [1] | IC50 (Interstitial collagenase [2]) | IC50 [3] | IC50 (Collagenase 3 [4]) | IC50 [5] | IC50 (Interstitial collagenase [6]) | IC50 (Collagenase 3 [7]) | Ki [3] | Ki (Collagenase 3 [4]) | IC50 [8] | IC50 [9] | inhibition (Sus scrofa [10]) | inhibition (Sus scrofa [11]) | inhibition (Sus scrofa [12])
1 | CC(C)CN(CC(=O)NO)S(=O)(=O)c1ccc(-c2ccccc2)cc1 | 920 nM | 48 nM | 34 nM | 4800 nM | 12 nM | 39 nM | 530 nM | 4100 nM | 9.4 nM | – | – | – | – | – | – | –
2 | CC(C)ON(CC(=O)NO)S(=O)(=O)c1ccc(-c2ccc(OCc3ccc(Cl)cc3)cc2)cc1 | 1800 nM | 1700 nM | 1100 nM | 13000 nM | 40 nM | 19 nM | 3400 nM | – | – | 25 nM | 8.2 nM | 15000 nM | 35000 nM | – | – | –
3 | O=C(CNS(=O)(=O)c1ccc(-c2ccccc2)cc1)NO | 320 nM | 7 nM | 34 nM | 610 nM | 2 nM | 2.8 nM | 70 nM | 970 nM | 2.4 nM | – | – | – | – | – | – | –
4 | CC(C)ON(CC(=O)NO)S(=O)(=O)c1ccc(Oc2ccccc2)cc1 | 1200 nM | 66 nM | 110 nM | 59000 nM | 26 nM | 63 nM | 590 nM | – | – | – | – | – | – | – | – | –
5 | CC(C)ON(CC(=O)NO)S(=O)(=O)c1ccc(-c2ccc(F)cc2)s1 | 9100 nM | 440 nM | 3200 nM | 20000 nM | 310 nM | 600 nM | 6500 nM | – | – | – | – | – | – | – | – | –
6 | CCc1ccc(-c2ccc(S(=O)(=O)N(CC(=O)NO)OC(C)C)s2)cc1 | 4300 nM | 140 nM | 680 nM | > 10000 nM | 56 nM | 91 nM | 2400 nM | – | – | – | – | – | – | – | – | –
7 | CC(C)ON(CC(=O)NO)S(=O)(=O)c1ccc(/C=C/c2ccc(-c3ccccc3)cc2)cc1 | 710 nM | 3600 nM | 2300 nM | 5600 nM | 74 nM | 41 nM | 2800 nM | – | – | – | – | – | – | – | – | –
8 | COc1ccc(-c2ccc(S(=O)(=O)N(CC(=O)NO)OC(C)C)s2)cc1 | 1200 nM | 110 nM | 250 nM | > 10000 nM | 17 nM | 25 nM | > 1000 nM | – | – | – | – | – | – | – | – | –
9 | CCCCc1ccc(C#Cc2ccc(S(=O)(=O)N(CC(=O)NO)OC(C)C)s2)cc1 | 4300 nM | 7600 nM | 4400 nM | 13000 nM | 360 nM | 260 nM | 11000 nM | – | – | – | – | – | – | – | – | –
10 | CC(C)ON([C@@H](C(=O)NO)C(C)C)S(=O)(=O)c1ccc(-c2ccc(OCc3ccc(Cl)cc3)cc2)cc1 | 180 nM | 63 nM | 69 nM | 48000 nM | 9.6 nM | 3 nM | 14000 nM | 15000 nM | 1.4 nM | 54 nM | 29 nM | 5000 nM | > 100000 nM | Dose-dependent effect | Active | –
11 | CC(C)ON(CC(=O)NO)S(=O)(=O)c1ccc(-c2ccccc2)cc1 | 5900 nM | 260 nM | – | 12000 nM | – | 45 nM | 2300 nM | 2900 nM | 25 nM | 13 nM | 20 nM | 900 nM | > 100000 nM | Dose-dependent effect | – | Active
12 | COc1ccc(-c2ccc(S(=O)(=O)N(CC(=O)NO)OC(C)C)cc2)cc1 | 1800 nM | 65 nM | 160 nM | 13000 nM | 4.2 nM | 10 nM | 1000 nM | – | – | 3.8 nM | 5.8 nM | – | – | – | – | –
13 | CCCCOc1ccc(-c2ccc(S(=O)(=O)N(CC(=O)NO)OC(C)C)cc2)cc1 | 1600 nM | 560 nM | 44 nM | 11000 nM | 5.5 nM | 15 nM | 5500 nM | – | – | – | – | – | – | – | – | –
14 | CSc1ccc(-c2ccc(S(=O)(=O)N(CC(=O)NO)OC(C)C)cc2)cc1 | 1300 nM | 37 nM | 77 nM | 3300 nM | 1.5 nM | 7.2 nM | 320 nM | – | – | – | – | – | – | – | – | –
